Reference: ChEMBL document CHEMBL1124458, “Electrophilic derivatives of purines as irreversible inhibitors of A1 adenosine receptors” (J Med Chem, 1989)
Each block holds one molecule with its values, some of them ahead of it.

Columns and labels:
[1] = target: T1, Adenosine receptor A1 (Rattus norvegicus) (UniProt P25099); test: Percentage inhibition of [125I]APNEA binding to adenosine A1 receptor from rat brain after 45 min incubation at 1 nM
T1 sequence (whole entry): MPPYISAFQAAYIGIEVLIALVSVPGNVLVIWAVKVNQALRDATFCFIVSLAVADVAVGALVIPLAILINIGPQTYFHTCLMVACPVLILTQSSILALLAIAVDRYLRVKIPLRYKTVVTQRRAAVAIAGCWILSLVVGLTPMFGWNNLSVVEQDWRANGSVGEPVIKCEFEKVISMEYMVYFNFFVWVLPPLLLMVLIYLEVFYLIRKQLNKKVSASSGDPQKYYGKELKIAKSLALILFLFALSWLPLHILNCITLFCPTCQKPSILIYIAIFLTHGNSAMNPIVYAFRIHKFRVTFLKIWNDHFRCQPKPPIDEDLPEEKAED
Outline: (§1)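 Rat cerebral cortex membranes pretreated with adenosine deaminase (0.5 unit/mL, 20 min, 37 °C). Incubated with ligand at the stated concentration for 45 min at 37 °C, then washed three times in Tris/MgCl2/EDTA buffer pH 8.26 with 0.02% Chaps. Then 10⁻⁴ M IBMX for 18 h at 25 °C, washed twice and deaminase-treated again. Untreated membranes went through every step as controls.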

[2] = target: T2, Adenosine receptors; A1 & A2 (Rattus norvegicus) (UniProt P29276+P25099+P30543); test: Relative affinities for Adenosine A2 and Adenosine A1 receptors; assay type: protein assay
[3] = target: T1, Adenosine receptor A1 (Rattus norvegicus); test: Percentage inhibition of [125I]APNEA binding to adenosine A1 receptor from rat brain after 45 min incubation at 10 nM; outline: as §1
Adenosine A2 receptor [4] = target: T3, Adenosine A2 receptor (Rattus norvegicus, UniProt P29276+P30543); test: Inhibition of [3H]N-ethyladenosine-5'-uronamide binding to Adenosine A2 receptor of rat striatal membrane
[5] = target: T1, Adenosine receptor A1 (Rattus norvegicus); test: Percentage inhibition of [125I]APNEA binding to Adenosine A1 receptor from rat brain after 45 min incubation at 10 nM; outline: as §1
[6] = target: T1, Adenosine receptor A1 (Rattus norvegicus); test: Percentage inhibition of [125I]APNEA binding to adenosine A1 receptor from rat brain after 45 min incubation at 500 nM
Outline: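 Adenosine deaminase-treated rat cerebral cortex membranes were exposed to the ligand for 45 min at 37 °C. They were washed three times, held in buffer with 10⁻⁴ M IBMX for 18 h at 25 °C, washed and re-treated with deaminase. Residual sites were measured by 125I-APNEA saturation (0.1–2.5 nM) against untreated membranes carried through the same procedure.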

Adenosine receptor A1 [7] = target: T4, Adenosine receptor A1 (Rattus norvegicus, UniProt P25099); test: Affinity for A1 adenosine receptor using [3H]-N6 -(phenylisopropyl)-adenosine (R)-[3H]-PIA in rat brain; assay type: tissue-based
T4 sequence (P25099 whole entry): T1 sequence (whole entry)
Outline: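 Rat cerebral cortex membranes pretreated with adenosine deaminase (0.5 unit/mL, 20 min, 37 °C). Competition against 1 nM (R)-[3H]PIA over a range of ligand concentrations, in triplicate, in at least three experiments. […] For irreversible ligands the value is an apparent Ki.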

Adenosine receptor A1 [8] = target: T5, Adenosine receptor A1 (Bos taurus, UniProt P28190); test: Affinity for Adenosine A1 receptor using [125I]APNEA in calf brain.
T5 sequence (P28190 whole entry): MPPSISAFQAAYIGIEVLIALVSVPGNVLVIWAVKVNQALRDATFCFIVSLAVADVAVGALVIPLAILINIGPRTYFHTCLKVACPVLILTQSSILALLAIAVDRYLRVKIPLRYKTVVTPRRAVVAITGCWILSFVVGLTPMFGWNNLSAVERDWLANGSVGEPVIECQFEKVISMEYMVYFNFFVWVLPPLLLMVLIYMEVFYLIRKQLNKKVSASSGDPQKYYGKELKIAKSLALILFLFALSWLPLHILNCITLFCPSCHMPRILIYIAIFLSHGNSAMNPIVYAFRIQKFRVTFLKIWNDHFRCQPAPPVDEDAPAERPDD
Outline: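 Bovine cerebral cortex membranes were pretreated with adenosine deaminase (0.5 unit/mL, 20 min, 37 °C). Membranes (40 µg) were incubated with 125I-APNEA and competitor for 1 h at 37 °C. Separation was by dilution in cold Tris-HCl/MgCl2/EDTA buffer, pH 8.26, with 0.02% Chaps, then glass-filter filtration and gamma counting. Nonspecific binding was defined with 10⁻⁵ M (R)-PIA.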

Adenosine A2 receptor [9] = target: T3, Adenosine A2 receptor; test: Inhibitory affinity for adenosine A2 receptor using [3H]N-ethyladenosine-5'-uronamide; assay type: protein assay
Adenosine receptor A1 [10] = target: T4, Adenosine receptor A1; test: Affinity for adenosine A1 receptor using [3H]-N6 -(phenylisopropyl)-adenosine (R)-[3H]-PIA in rat brain.; assay type: tissue-based
Outline: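 Rat cerebral cortex membranes were incubated with 1 nM (R)-[3H]PIA and a range of competitor concentrations. Each point was run in triplicate, in at least three separate experiments.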

[11] = target: T2, Adenosine receptors; A1 & A2 (Rattus norvegicus); test: Selectivity ratio between Ki for adenosine A2 and A1 receptors; assay type: protein assay

SMILES: O=C(Cc1ccc(NC(=O)Cc2ccc(Nc3ncnc4c3ncn4C3O[C@H](CO)[C@@H](O)[C@H]3O)cc2)cc1)NCC/N=C(\S)Nc1cccc(N=C=S)c1 (stereo partly specified)
inhibition [1]: 62% | Ratio [2]: 203 | inhibition [3]: > 90% | Ki (Adenosine A2 receptor [4]): 176 nM | inhibition [5]: > 90%

inhibition [6]: 0% | Ki (Adenosine receptor A1 [7]): 266 nM | Ki (Adenosine receptor A1 [8]): 3.17 nM
SMILES: CCCn1c(=O)c2nc(-c3ccc(OCC(=O)NCC=O)cc3)[nH]c2n(CCC)c1=O

Ki (Adenosine A2 receptor [9]): 70 nM | Ki (Adenosine receptor A1 [10]): 51.1 nM | Ratio [11]: 1.37
SMILES: O=C(Cc1ccc(NC(=O)Cc2ccc(Nc3ncnc4c3ncn4C3O[C@H](CO)[C@@H](O)[C@H]3O)cc2)cc1)NCC/N=C(\S)Nc1ccc(S(=O)(=O)[O-])cc1.[Na+] (stereo partly specified)
